Experiments:
Rattus norvegicus [1] = species: Rattus norvegicus; test: Log of KB that is, inhibition of U-46,619-induced contraction of Rat thoracic aorta in the presence of indomethacin; format: functional
Rattus norvegicus [2] = species: Rattus norvegicus; test: Inhibition of U-46,619-induced contraction of Rat thoracic aorta in the presence of indomethacin(control); format: functional
Method in brief: (§1)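 Rat thoracic aortic strips equilibrated 1 h in Krebs-Henseleit solution containing 3 X 10^-6 M indomethacin; TMQ analogues tested at 100 µM against U46619-induced contraction. Cumulative U46619 concentration-response curves by the van Rossum method. U46619 EC50 read graphically from individual percent response vs log concentration plots and expressed as pD2. Significance level 5% versus control.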

Homo sapiens [3] = species: Homo sapiens; test: Inhibition of 0.5-0.7 uM of U-46,619 induced human platelet aggregation; format: functional
Method in brief: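 Human platelet-rich plasma from donors medication-free for at least 10 days. Born turbidometric aggregation, with U46619 at the minimum concentration giving maximal aggregation. Inhibitor added 1 min before U46619. IC50 taken from the change in light-transmittance amplitude at 4 min.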

Rattus norvegicus [4] = species: Rattus norvegicus; test: Inhibition of U-46,619-induced contraction of Rat thoracic aorta in the presence of indomethacin, KB; format: functional
Homo sapiens [5] = species: Homo sapiens; test: Inhibition of 0.5-0.7 uM of U-46,619 induced [14C]5-HT secretion; format: functional
Method in brief: (§2)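 Human platelet-rich plasma from medication-free volunteers. Dense-granule secretion measured as release of radioactivity from prelabeled platelets, induced by ADP or U46619. Inhibitors added 1 min before the inducer, which was used at the minimum concentration giving maximal aggregation. Values are IC50s.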

Rattus norvegicus [6] = species: Rattus norvegicus; test: Inhibition of U-46,619-induced contraction of Rat thoracic aorta in the presence of indomethacin, at conc 100 uM; format: functional; method in brief: as §1
Rattus norvegicus [7] = species: Rattus norvegicus; test: Inhibition against U-46,619-induced contraction of Rat thoracic aorta was determined expressed as pA2; format: functional; details: read-out: pA2 (converted)
Rattus norvegicus [8] = species: Rattus norvegicus; test: Inhibition of U-46,619-induced contraction of Rat thoracic aorta in the presence of indomethacin (control); format: functional; method in brief: as §1
Homo sapiens [9] = species: Homo sapiens; test: Inhibition of 0.5-0.7 uM of ADP induced [14C]5-HT secretion; format: functional, organism-based; details: in the assay text read “1.5-1.9 uM” for “0.5-0.7 uM”; method in brief: as §2
Homo sapiens [10] = species: Homo sapiens; test: Inhibition of 1.5-1.9 uM of ADP-induced human platelet aggregation; format: functional
Method in brief: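 Platelet-rich plasma from human volunteers free of medication for at least 10 days. Turbidometric (Born) aggregation in a dual-channel aggregometer, with ADP at the minimum concentration giving maximal aggregation. Inhibitor added 1 min before ADP. IC50 derived from the change in light-transmittance amplitude at 6 min. Mean ± SEM of three preparations.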

Rattus norvegicus [11] = species: Rattus norvegicus; test: Inhibition of U-46,619-induced contraction of Rat thoracic aorta in the presence of indomethacin control); format: functional; method in brief: as §1
Rattus norvegicus [12] = species: Rattus norvegicus; test: Inhibition of U-46,619-induced contraction of Rat thoracic aorta in the presence of indomethacin; format: functional; method in brief: as §1
Rattus norvegicus [13] = species: Rattus norvegicus; test: Inhibition of U-46,619-induced contraction of Rat thoracic aorta expressed as pKB value of the compound; format: functional

SMILES	pKB (Rattus norvegicus [1])	pD2 (Rattus norvegicus [2])	IC50 (Homo sapiens [3])	Kb (Rattus norvegicus [4])	IC50 (Homo sapiens [5])	pD2 (Rattus norvegicus [6])	Kb (Rattus norvegicus [7])	pD2 (Rattus norvegicus [8])	IC50 (Homo sapiens [9])	IC50 (Homo sapiens [10])	pD2 (Rattus norvegicus [11])	Kb (Rattus norvegicus [12])	pKB (Rattus norvegicus [13])
COc1cc(CC2c3cc(O)c(O)cc3CCN2Cc2ccc(C)cc2)cc(OC)c1OC (stereo not given)	4.26	8.05	55.9 µM	55 µM	40.4 µM	7.58	30.2 µM	–	–	–	–	–	–
COc1ccc(CN2CCc3cc(O)c(O)cc3C2Cc2cc(OC)c(OC)c(OC)c2)cc1 (stereo not given)	4.16	–	50.2 µM	69.2 µM	56.2 µM	7.64	–	8.07	–	–	–	–	–
COc1cc(CC2c3cc(O)c(O)cc3CCN2Cc2ccc(Cl)cc2)cc(OC)c1OC (stereo not given)	–	–	119 µM	–	128 µM	8.09	–	8.1	–	–	–	–	–
COc1cc(CC2c3cc(O)c(O)cc3CCN2Cc2ccccc2)cc(OC)c1OC (stereo not given)	3.86	–	67.4 µM	138 µM	66.4 µM	7.86	–	8.11	54.1 µM	67.5 µM	–	–	–
COc1cc(CC2c3cc(O)c(O)cc3CCN2Cc2ccc(N)cc2)cc(OC)c1OC (stereo not given)	3.79	–	27 µM	162 µM	27.1 µM	8.03	–	8.26	29.1 µM	40 µM	–	–	–
COc1cc(CC2c3cc(O)c(O)cc3CCN2Cc2ccc(Cl)c(Cl)c2)cc(OC)c1OC (stereo not given)	–	–	257 µM	–	264 µM	8.22	–	–	–	–	8.12	–	–
COc1cc(CC2c3cc(O)c(O)cc3CCN2Cc2ccc([N+](=O)[O-])cc2)cc(OC)c1OC (stereo not given)	4.05	–	296 µM	89.1 µM	269 µM	7.84	–	8.21	289 µM	359 µM	–	–	–
COc1cc(NCc2ccc3nc(N)nc(N)c3c2C)cc(OC)c1OC [TRIMETREXATE]	–	–	0.77 µM	–	0.75 µM	6.78	–	–	–	–	–	4.26 µM	5.37

Reference: ChEMBL document CHEMBL1124299, “Synthesis and thromboxane A2 antagonist activity of N-benzyltrimetoquinol analogues” (J Med Chem, 1988)
